Assay [1] can be described thus: Displacement of [3H]flumazenil from GABAA/BzR complex in bovine cerebral cortex membrane. It is filed as cell membranes, Bos taurus. A digest of the protocol: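 Bovine cerebral cortex membranes in 50 mM Tris-citrate pH 7.4 incubated with [3H]Ro15-1788 (1–2 nM) for 1 h at 4 °C to equilibrium; nonspecific binding with 10^-5 M diazepam; DMSO ≤1%. Ki from ≥6 concentrations (10^-9–10^-5 M) by curve fitting and Cheng–Prusoff; percent inhibition at 10 µM; five determinations, triplicate.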
For orientation: Displacement assays read how much labelled ligand stays bound in the presence of the test substance.

The subject of assay [2] is Mus musculus. Nature of the assay: Anticonvulsant activity against pentylenetetrazole-induced seizure in CD1 Albino mouse assessed as convulsant latency at 3 mg/kg, po after 30 mins. Format: functional. A digest of the protocol: (§1)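 Male CD-1 mice (22–24 g), compound suspended in 1% CMC (sonicated) given po in 10 ml/kg; 30 min later PTZ 90 mg/kg sc (in saline). Latency (s) to shock and to convulsions recorded; clonic generalized convulsions counted over 30 min.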

The test system of assay [3] is Mus musculus. Nature of the assay: Anticonvulsant activity against pentylenetetrazole-induced seizure in CD1 Albino mouse assessed as shock latency at 10 mg/kg, po after 30 mins. Format: functional. A digest of the protocol: as §1
In assay [4] the test system is Mus musculus. Description: Effect on motor coordination in CD1 Albino mouse assessed as number of falls in 30 secs at 3 mg/kg, po after 30 mins by rotarod test. Format: functional. In short, it runs like this:
(§2)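 Rota-rod at 16 rpm in male CD-1 mice after po dosing in 1% CMC; number of falls in 30 s counted at 15, 30, 45 and 60 min post-administration.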
For orientation: The rotarod test checks motor coordination on a turning rod.

For assay [5], the system named is Mus musculus. Nature of the assay: Increase in learning and memory performance in CD1 albino mouse at 30 mg/kg, po after 24 hrs by passive avoidance test. Also on record: dose 30 mg/kg. Format: functional, organism-based. In short, it runs like this: (§3)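 Passive avoidance in male CD-1 mice treated po 30 min before training; retention tested 24 h later. Latency to enter the dark compartment measured, maximum 60 s (training) and 180 s (retention). Means ± SEM of 15–18 mice.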

Assay [6] has as its system Mus musculus. Nature of the assay: Effect on ethanol-induced sleeping time in CD1 Albino mouse assessed as increase in duration of loss of righting reflex at 3 mg/kg, po after 30 mins. Format: functional, organism-based. Set-up: dose 3 mg/kg. A digest of the protocol: (§4)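 Male CD-1 mice dosed po (1% CMC suspension); ethanol 4 g/kg ip given 30 min after the compound. Sleep time taken as duration of loss of righting reflex, end-point 150 min.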

The subject of assay [7] is Mus musculus. Description: Sedative activity in CD1 albino mouse assessed as reduction of curiosity at 3 mg/kg, po after 30 mins by hole-board test. It is filed as functional, organism-based. Set-up: dose 3 mg/kg. In short, it runs like this: (§5)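 Hole-board: male CD-1 mice given compound po (1% CMC) and placed individually on the board 30 min later, free to explore panel and holes for 5 min; spontaneous motility and exploration (panel and hole movements) scored.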

Assay [8] deals with Mus musculus. Description: Effect on motor coordination in CD1 Albino mouse assessed as number of falls in 30 secs at 30 mg/kg, po after 30 mins by rotarod test relative to control. It is filed as functional. A digest of the protocol:
as §2

In assay [9] the test system is Mus musculus. Description: Anxiolytic effect in CD1 albino mouse at 10 mg/kg, po after 30 mins by light-dark box test. Format: functional, organism-based. Set-up: dose 10 mg/kg. A digest of the protocol: (§6)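 Male CD-1 mice (22–24 g); test agent po in 1% CMC, 30 min before a light/dark box session; time (s) spent in the illuminated compartment measured. Means ± SEM of 14–21 mice.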

Assay [10] concerns Mus musculus. Nature of the assay: Increase in learning and memory performance in CD1 albino mouse at 10 mg/kg, po after 24 hrs by passive avoidance test. Format: functional, organism-based. Also on record: dose 10 mg/kg. A digest of the protocol:
as §3

Assay [11] deals with Mus musculus. Nature of the assay: Effect on motor coordination in CD1 Albino mouse assessed as number of falls in 30 secs at 10 mg/kg, po after 30 mins by rotarod test relative to control. Format: functional. In short, it runs like this: as §2
The test system of assay [12] is Mus musculus. Nature of the assay: Anticonvulsant activity against pentylenetetrazole-induced seizure in CD1 Albino mouse assessed as convulsant latency at 30 mg/kg, po after 30 mins. It is filed as functional. In short, it runs like this:
as §1

Assay [13] deals with Mus musculus. Nature of the assay: Anticonvulsant activity against pentylenetetrazole-induced seizure in CD1 Albino mouse assessed as convulsant latency at 10 mg/kg, po after 30 mins. It is filed as functional. A digest of the protocol: as §1
Assay [14] has as its system Mus musculus. Nature of the assay: Anxiolytic effect in CD1 albino mouse at 30 mg/kg, po after 30 mins by light-dark box test. Format: functional, organism-based. Also on record: dose 30 mg/kg. In short, it runs like this:
as §6

Assay [15] relates to Mus musculus. Nature of the assay: Sedative activity in CD1 albino mouse assessed as reduction of curiosity at 30 mg/kg, po after 30 mins by hole-board test. It is filed as functional, organism-based. Also on record: dose 30 mg/kg. A digest of the protocol:
as §5

The subject of assay [16] is Mus musculus. Nature of the assay: Anticonvulsant activity against pentylenetetrazole-induced seizure in CD1 Albino mouse assessed as shock latency at 3 mg/kg, po after 30 mins. Format: functional. In short, it runs like this:
as §1

Assay [17] concerns Mus musculus. Nature of the assay: Effect on ethanol-induced sleeping time in CD1 Albino mouse assessed as increase in duration of loss of righting reflex at 10 mg/kg, po after 30 mins. It is filed as functional, organism-based. Set-up: dose 10 mg/kg. A digest of the protocol:
as §4

Assay [18] relates to Mus musculus. Nature of the assay: Effect on ethanol-induced sleeping time in CD1 Albino mouse assessed as increase in duration of loss of righting reflex at 30 mg/kg, po after 30 mins. Also on record: dose 30 mg/kg. It is filed as functional, organism-based. In short, it runs like this: as §4
The test system of assay [19] is Mus musculus. Description: Anticonvulsant activity against pentylenetetrazole-induced seizure in CD1 Albino mouse assessed as shock latency at 30 mg/kg, po after 30 mins. It is filed as functional. A digest of the protocol: as §1
For assay [20], the species on record is Mus musculus. Description: Reversal of anxiolytic effect in CD1 albino mouse by light-dark box test in presence of flumazenil. Format: functional, organism-based. In short, it runs like this: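 Light/dark box in male CD-1 mice: compound po (1% CMC) 30 min before test, with flumazenil given ip at […] in saline; time (s) in illuminated compartment recorded. Means ± SEM of 14–21 mice.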

For assay [21], the system named is Mus musculus. Description: Sedative activity in CD1 albino mouse assessed as reduction of explorative activity at 10 mg/kg, po after 30 mins by hole-board test. Set-up: dose 10 mg/kg. Format: functional, organism-based. In short, it runs like this:
as §5

Assay [22] relates to Mus musculus. Description: Sedative activity in CD1 albino mouse assessed as reduction of explorative activity at 30 mg/kg, po after 30 mins by hole-board test. Format: functional, organism-based. Set-up: dose 30 mg/kg. A digest of the protocol:
as §5

Assay [23] deals with Mus musculus. Description: Sedative activity in CD1 albino mouse assessed as reduction of spontaneous motility at 10 mg/kg, po after 30 mins by hole-board test. It is filed as functional, organism-based. Set-up: dose 10 mg/kg. A digest of the protocol:
as §5

For assay [24], the system named is Mus musculus. Nature of the assay: Anxiolytic effect in CD1 albino mouse at 3 mg/kg, po after 30 mins by light-dark box test. It is filed as functional, organism-based. Set-up: dose 3 mg/kg. In short, it runs like this: as §6
The subject of assay [25] is Mus musculus. Description: Increase in learning and memory performance in CD1 albino mouse at 3 mg/kg, po after 24 hrs by passive avoidance test. It is filed as functional, organism-based. Also on record: dose 3 mg/kg. In short, it runs like this: as §3
The subject of assay [26] is Mus musculus. Nature of the assay: Sedative activity in CD1 albino mouse assessed as reduction of spontaneous motility at 3 mg/kg, po after 30 mins by hole-board test. It is filed as functional, organism-based. Also on record: dose 3 mg/kg. A digest of the protocol:
as §5

Assay [27] concerns Mus musculus. Description: Sedative activity in CD1 albino mouse assessed as reduction of explorative activity at 3 mg/kg, po after 30 mins by hole-board test. Also on record: dose 3 mg/kg. Format: functional, organism-based. A digest of the protocol:
as §5

Assay [28] concerns Mus musculus. Nature of the assay: Sedative activity in CD1 albino mouse assessed as reduction of spontaneous motility at 30 mg/kg, po after 30 mins by hole-board test. Format: functional, organism-based. Set-up: dose 30 mg/kg. A digest of the protocol:
as §5

Active and inactive are the calls of the source. No cut-off for these calls is given here.

A word on the Ki: it is the dissociation constant of the complex between target and ligand, obtained from inhibition or displacement. Lower therefore signals a stronger hold on the target.

`COc1ccc(C(=O)c2cnn3c2n[n+]([O-])c2ccc(Cl)cc23)cc1` gave a Ki in assay [1] of 1240 nM.
Still for that read-out and setting: with `O=C(c1ccc[nH]1)c1cnn2c1n[n+]([O-])c1ccc(Oc3ccccc3)cc12` the figure was 276 nM; with `CCOc1ccc2c(c1)n1ncc(C(C)=O)c1n[n+]2[O-]`, 902 nM.
In the case of `O=C(c1cccs1)c1cnn2c1n[n+]([O-])c1ccc(Oc3ccccc3)cc12`, the Activity with Mus musculus [2] amounted to 460.3 s; in the assay on Mus musculus [3], 279.7 s; in the assay with Mus musculus [4] it was 0.8 count; in the assay on Mus musculus [8] it was 2 count; with Mus musculus [11] it was 1.6 count; in the assay on Mus musculus [12] it was 766.6 s. Moreover, the Activity with Mus musculus [13] is given as 542.6 s; in the assay on Mus musculus [16], 224.5 s; in the assay with Mus musculus [19], 614.1 s. In addition, the outcome in the assay with Mus musculus [5], in the assay with Mus musculus [6], with Mus musculus [7], with Mus musculus [9], with Mus musculus [10] and in the assay on Mus musculus [14] was Active. For the same molecule, the outcome in the assay on Mus musculus [15], with Mus musculus [17] and in the assay on Mus musculus [18] was Active. For the same molecule, in [1], the inhibition constant (Ki) came to 8.9 nM.
Molecule `O=C(c1ccc2c(c1)OCO2)c1cnn2c1n[n+]([O-])c1ccc(Cl)cc12` displayed a Ki in assay [1] of 2900 nM.
In the case of `O=C(c1ccc[nH]1)c1cnn2c1n[n+]([O-])c1ccc(Cl)cc12`, the Activity in the assay on Mus musculus [2] amounted to 498.8 s; in the assay on Mus musculus [3] it was 264.7 s; in the assay on Mus musculus [4], 0.6 count; in the assay with Mus musculus [8], 0.8 count; in the assay on Mus musculus [11], 1.2 count; with Mus musculus [12] it was 535.2 s. The Activity in the assay with Mus musculus [13] was 647.8 s; in the assay on Mus musculus [16], 297.5 s; in the assay on Mus musculus [19] it was 329.6 s. Moreover, the outcome in the assay filed under Mus musculus [20], in the assay with Mus musculus [21], in the assay on Mus musculus [23], in the assay on Mus musculus [24], in the assay with Mus musculus [26] and with Mus musculus [27] was inactive. The outcome in the assay on Mus musculus [6], in the assay on Mus musculus [22], in the assay with Mus musculus [9], with Mus musculus [25], in the assay with Mus musculus [10] and with Mus musculus [17] was Active. Also, the outcome with Mus musculus [18] and in the assay with Mus musculus [28] was Active. In addition, in [1], the affinity, expressed as Ki, was 4 nM.
Regarding `CCOc1ccc2c(c1)n1ncc(C(=O)c3ccco3)c1n[n+]2[O-]`, the Activity stood at 328.5 s with Mus musculus [2]; 0.6 count in the assay with Mus musculus [4]; 0.6 count with Mus musculus [8]; 0.8 count in the assay with Mus musculus [11]; 488.2 s with Mus musculus [13]. Further, the result in the assay on Mus musculus [7] and in the assay with Mus musculus [15] was Active. Moreover, the inhibitory constant (Ki) in [1] came out at 28 nM.
Take `O=C(c1ccccc1)c1cnn2c1n[n+]([O-])c1ccc(Cl)cc12`: affinity in assay [1] was put at a Ki of 3490 nM. In other words, the single-digit micromolar range.
Still for that read-out and setting: the same measure for `CCOc1ccc2c(c1)n1ncc(C(=O)c3ccc(OC)cc3)c1n[n+]2[O-]`: 919 nM.
Same read-out and setting: the same measure for `O=C(c1ccsc1)c1cnn2c1n[n+]([O-])c1ccc(Cl)cc12`: 121 nM.
As to `O=C(c1cccnc1)c1cnn2c1n[n+]([O-])c1ccc(Cl)cc12`, the inhibition constant (Ki) in [1] was 2400 nM.
On the same count and under the same terms, with `O=C(c1ccco1)c1cnn2c1n[n+]([O-])c1ccc(Oc3ccccc3)cc12` the figure was 7 nM; with `Cn1ccc(C(=O)c2cnn3c2n[n+]([O-])c2ccc(Cl)cc23)c1`, 380 nM.
Molecule `CCOc1ccc2c(c1)n1ncc(C(=O)c3ccc[nH]3)c1n[n+]2[O-]` returned a Ki in assay [1] of 1840 nM.
In assay [1], `O=C(c1cccs1)c1cnn2c1n[n+]([O-])c1ccc(Cl)cc12` registered a Ki of 62 nM.
